From PubChem BioAssay
MC4R antagonist = MC4R antagonists of cAMP signaling, primary screen, cell-based, TR-FRET, antagonist arm of biased-ligand search | Melanocortin receptor 4 (Homo sapiens), P32245 | MC4R-expressing cells, MTII-stimulated cAMP, LANCE TR-FRET | inhibition, % at 6.5 µM | hit rate 0.48% among 360,000;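 active = inhibition above its plate's cutoff, the mean of tested wells on that plate plus 3 SD, cut at about 29% in these data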
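System – human MC4R-expressing U2OS cells · Also added – Melanotan II · Dosing – one concentration, 6.5 µM nominal · Timing – 30-min compound, 1-h challenge, 1-h detection, room temperature · Measured by – Eu-cAMP/anti-cAMP TR-FRET, emission 671 nm · Replicates – singlicate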
MC4R barr agon = MC4R agonists recruiting beta-arrestin, primary screen, cell-based, luminescence, agonist arm of biased-ligand search; Melanocortin receptor 4 (Homo sapiens), P32245; U2OS MC4R beta-arrestin complementation; percent of melanotan II response, DMSO zero; activation, % at 8.9 µM; hit rate 0.98% among 360,000; AID 540308, 2011;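 active = activation above a per-plate cutoff, the mean activation of sample wells on that plate plus 3 SD, cut at about 8% in these data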
ANO1 block = TMEM16A chloride channel inhibitors, primary screen, cell-based, HTS; HEK293 TMEM16A/YFP iodide influx fluorescence, ionomycin; normalized B-score (activity score, 25-100; higher = stronger inhibition) at 10 µM; hit rate 1.2% among 310,000; AID 588511, 2011;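 active = ratio plate-corrected score three or more library SD toward inhibition, starting fluorescence score within five deviations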;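 also: score derived from kinetic fluorescence span divided by baseline fluorescence per well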
CSC inhib = cancer stem cell viability inhibitors, primary screen, luminescence; hit rate 1.1% among 300,000; inhibition, % at 7.5 µM; cancer stem cell-like cells viability; in the data active = inhibition above about 75%; inconclusive = no clear call, values can overlap the other calls; tested in HMLE shEcad cells
Beta apoptosis = inhibitors of cytokine-induced beta cell apoptosis, primary screen, luminescence; INS-1E cytokine-induced death, ATP luminescence, 48 h; percent of positive-control rescue, neutral wells zero; hit rate 0.8% among 300,000; protection from apoptosis, % (test concentration not listed);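 active = Every replicate reaches about 75%, or at least half do and their mean reaches it too, limit read from the data; inconclusive = At least half of replicates reach the limit but their mean does not; inactive = Under half of replicates reach the limit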;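 also: higher means more ATP so stronger rescue from cytokine killing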
ANO1 activ = TMEM16A chloride channel activators or potentiators, primary screen, cell-based, HTS | Anoctamin-1 (Mus musculus), Q8BHY3 | HEK293 TMEM16A/YFP-H148Q/I152L, iodide quench fluorescence; active compounds read low | B-score at 10 µM | hit rate 0.3% among 340,000;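 active = fluorescence-ratio B-score plate-corrected deviation score at least 3 library SD below zero, with starting fluorescence score within 5 deviations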;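 also: channel opened by trigger with iodide after compound preincubation; score built on the fluorescence ratio of max minus min over baseline; more negative score means more quench and so TMEM16A activation or potentiation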
TMEM16A reconf = TMEM16A chloride channel inhibitors, confirmation, cell-based, re-confirmation; shares compounds with ANO1 block; HEK293 TMEM16A/YFP-H148Q, iodide quench fluorescence; ionomycin added to raise cell calcium; inhibition, % at 10 µM; hit rate 39% among 2,300;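 active = mean duplicate percent inhibition, scaled so buffer wells are 0 and the reference blocker 100, over three buffer SD above buffer mean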
TMEM16A Ca cntr = calcium mobilization in TMEM16A/YFP HEK293 cells, confirmation, counter-screen for TMEM16A inhibitor project. shares compounds with ANO1 block. calcium response (% of ionomycin), % at 10 µM. AID 652231, 2013. Fluo4 calcium mobilization. hit rate 2% among 2,300;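 active = duplicate-averaged calcium signal over 20% of the ionomycin maximum, relative to buffer baseline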;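 also: each well's signal is peak minus trough fluorescence divided by its pre-addition baseline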
YFP-HEK293 quench = iodide YFP quench changes in parental YFP-HEK293, counter-screen for TMEM16A inhibitor project, cell-based. 2,300 tested, under 10 active. shares compounds with ANO1 block. YFP ratio F(max-min)/F0 at 10 µM. ionomycin. AID 652233, 2013;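 active = yellow fluorescent protein signal ratio exceeding the buffer control mean by over 5 SD of those controls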;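 also: ratio is mean of duplicate wells from kinetic YFP trace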
ClC-1 inh = ClC-1 chloride channel inhibition, selectivity assay for TMEM16A inhibitor project, cell-based, voltage-dependent ClC-1. ratio percent, % at 10 µM. 2,300 tested, under 10 active. AID 652236, 2013. shares compounds with ANO1 block. CHO ClC-1-YFP, iodide influx fluorescence quench; iodide control reads 0, buffer control 100;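 active = duplicate-mean ratio percent above the mean of iodide-only control wells, which defines zero, plus 5 of their SD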;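 also: higher percent means stronger block of ClC-1 iodide influx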
Each line names hits and unclear results; the compound was inactive in the other large screens (follow-up assays come after a bar, where shown). Sampled rows, rich in hits. Any-hit rate of the full collection: about 3.8%.

COCCNC(=O)c1ccc(N2CC3CC(C2)c2cccc(=O)n2C3)c(NC(=O)c2ccc(C(C)(C)C)cc2)c1 (centres undefined)	none (no result: ANO1 block, CSC inhib, Beta apoptosis, ANO1 activ)
N#Cc1c(F)cccc1NCc1cccnc1	none
CCOC(=O)c1cnc(-n2nc(C)cc2C)nc1NC1CCCC1	ANO1 block 25, Beta apoptosis 97 | TMEM16A reconf 54% | TMEM16A Ca cntr inactive | YFP-HEK293 quench inactive | ClC-1 inh inactive
CCc1ccc(Nc2nnc(SCC(=O)Nc3ccc(C(=O)O)cc3)s2)cc1	none
O=C(c1cnn2c1NC(c1ccco1)CC2C(F)(F)F)N1CCN(c2cccc(Cl)c2)CC1 (centres undefined)	ANO1 block 25 | TMEM16A reconf inactive | TMEM16A Ca cntr inactive | YFP-HEK293 quench inactive | ClC-1 inh inactive
CC(C)OC(=O)C1C2C=CC3(CN(C(C)c4ccc(Br)cc4)C(=O)C13)O2 (centres undefined)	ANO1 block 25 | TMEM16A reconf inactive | TMEM16A Ca cntr inactive | YFP-HEK293 quench inactive | ClC-1 inh inactive
CC(C)CCNC(=O)CN(CC1CCCO1)C(=O)CCC(=O)Nc1nccs1 (centres undefined)	none
COC(=O)C1=C(C(=O)OC)SC(=C2C(=S)C(C)(C)N(C(=O)CC(C)C)c3ccccc32)S1	ANO1 block 25 | TMEM16A reconf inactive | TMEM16A Ca cntr inactive | YFP-HEK293 quench inactive | ClC-1 inh inactive
Clc1c(Cl)c(Cl)c2n[nH]nc2c1Cl	ANO1 block 100 | TMEM16A reconf 44% | TMEM16A Ca cntr inactive | YFP-HEK293 quench inactive | ClC-1 inh inactive
CC(C)Oc1ncnc2c1[nH]c1ccccc12	ANO1 block 25 | TMEM16A reconf inactive | TMEM16A Ca cntr inactive | YFP-HEK293 quench inactive | ClC-1 inh inactive
Cc1ccc(-c2nnc(N3CCN(c4ccccn4)CC3)c3ccccc23)cc1	ANO1 block 25 | TMEM16A reconf 28% | TMEM16A Ca cntr inactive | YFP-HEK293 quench inactive | ClC-1 inh inactive
Cc1c(C(=O)N2CCC(C)CC2)oc2ccc3c(c12)C(O)CC1(CCCCC1)O3 (centres undefined)	none
CCc1nc2c(OCc3ccc(C(=O)N(C)C)cc3)cccn2c1N(C)C(=O)c1ccc(C)cc1	none (no result: ANO1 block, CSC inhib, Beta apoptosis, ANO1 activ)
O=C(Cc1c(F)cccc1Cl)OCC(=O)c1ccc[nH]1	none (no result: ANO1 block)
Cc1cc(Nc2ccccc2Cl)c2ccccc2n1	none
CCCOc1ccccc1Cn1c(=O)oc2ccc(C)cc21	ANO1 block 100 | TMEM16A reconf inactive | TMEM16A Ca cntr inactive | YFP-HEK293 quench inactive | ClC-1 inh inactive
Cc1ccc(S(=O)(=O)N2C[C@H]3N(C(=O)OC(C)C)N(C(=O)OC(C)C)C[C@H](OC(=O)Nc4cccs4)[C@@]3(O)C2)cc1	none (no result: ANO1 block, CSC inhib, Beta apoptosis, ANO1 activ)
COc1ccc(C=C2C(=O)c3ccccc3C2=O)cc1O	none (no result: Beta apoptosis)
CCOC(=O)Cc1csc(NC(=O)c2cccc([N+](=O)[O-])c2)n1	none
